{"source": "ChEMBL document CHEMBL4689842", "about": "“EUbOPEN Chemogenomics Library wave 1” (2021)", "test_system": "U2OS", "assay": "Multiplex assay against U2OS", "assay_type": "toxicity, cell-based", "settings": "human", "summary_of_the_method": "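Cells stained live at seeding with Hoechst33342, BioTracker Green Microtubule Cytoskeleton Dye, MitoTracker Red and Annexin V Alexa Fluor 680 were imaged on a CQ1 microscope at 37°C and 5% CO2 after compound addition. Their classification by CellPathfinder machine-learning gating ran from Hoechst high-intensity objects versus normal cells, to healthy, pyknosed or fragmented nuclei among normal cells, to mitotic or apoptotic among pyknosed cells. Tubulin, mitochondrial-mass and membrane-permeability phenotypes are per cents of healthy-nucleus cells.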", "key": {"[1]": {"settings": "12 h, 1 µM, compound concentration 1 uM, replicate 1"}, "[2]": {"settings": "12 h, 1 µM, compound concentration 1 uM, replicate 2"}, "[3]": {"settings": "12 h, 10 µM, compound concentration 10 uM, replicate 1"}, "[4]": {"settings": "12 h, 10 µM, compound concentration 10 uM, replicate 2"}, "[5]": {"settings": "24 h, 1 µM, compound concentration 1 uM, replicate 1"}, "[6]": {"settings": "24 h, 1 µM, compound concentration 1 uM, replicate 2"}, "[7]": {"settings": "24 h, 10 µM, compound concentration 10 uM, replicate 1"}, "[8]": {"settings": "24 h, 10 µM, compound concentration 10 uM, replicate 2"}}}
{"smiles": "CNC(=O)Nc1ccc2c(c1)[C@@]1(CC2)OC(=O)N(CC(=O)N(Cc2ccc(F)cc2)[C@@H](C)C(F)(F)F)C1=O", "note": "[A-486]", "values": [{"measurement": "Population Apoptotic (%)", "setting": "[1]", "value": 47, "unit": "%"}, {"measurement": "Population Fragmented Nuclei (%)", "setting": "[1]", "value": 4, "unit": "%"}, {"measurement": "Population Healthy Nuclei (%)", "setting": "[1]", "value": 81, "unit": "%"}, {"measurement": "Population Hoechst High Intensity Objects (%)", "setting": "[1]", "value": 4, "unit": "%"}, {"measurement": "Population Membrane Permeable-Phenotype (%)", "setting": "[1]", "value": 63, "unit": "%"}, {"measurement": "Population Mitochondria Different-Phenotype (%)", "setting": "[1]", "value": 11, "unit": "%"}, {"measurement": "Population Mitotic Cells (%)", "setting": "[1]", "value": 52, "unit": "%"}, {"measurement": "Population Normal (%)", "setting": "[1]", "value": 95, "unit": "%"}, {"measurement": "Population Pyknosed Nuclei (%)", "setting": "[1]", "value": 14, "unit": "%"}, {"measurement": "Population Tubulin-Different-Phenotype (%)", "setting": "[1]", "value": 57, "unit": "%"}, {"measurement": "Total Cell Count", "setting": "[1]", "value": 248}, {"measurement": "Population Apoptotic (%)", "setting": "[2]", "value": 75, "unit": "%"}, {"measurement": "Population Fragmented Nuclei (%)", "setting": "[2]", "value": 7, "unit": "%"}, {"measurement": "Population Healthy Nuclei (%)", "setting": "[2]", "value": 88, "unit": "%"}, {"measurement": "Population Hoechst High Intensity Objects (%)", "setting": "[2]", "value": 11, "unit": "%"}, {"measurement": "Population Membrane Permeable-Phenotype (%)", "setting": "[2]", "value": 59, "unit": "%"}, {"measurement": "Population Mitochondria Different-Phenotype (%)", "setting": "[2]", "value": 19, "unit": "%"}, {"measurement": "Population Mitotic Cells (%)", "setting": "[2]", "value": 25, "unit": "%"}, {"measurement": "Population Normal (%)", "setting": "[2]", "value": 88, "unit": "%"}, {"measurement": "Population Pyknosed Nuclei (%)", "setting": "[2]", "value": 4, "unit": "%"}, {"measurement": "Population Tubulin-Different-Phenotype (%)", "setting": "[2]", "value": 60, "unit": "%"}, {"measurement": "Total Cell Count", "setting": "[2]", "value": 105}, {"measurement": "Population Apoptotic (%)", "setting": "[3]", "value": 27, "unit": "%"}, {"measurement": "Population Fragmented Nuclei (%)", "setting": "[3]", "value": 3, "unit": "%"}, {"measurement": "Population Healthy Nuclei (%)", "setting": "[3]", "value": 85, "unit": "%"}, {"measurement": "Population Hoechst High Intensity Objects (%)", "setting": "[3]", "value": 1, "unit": "%"}, {"measurement": "Population Membrane Permeable-Phenotype (%)", "setting": "[3]", "value": 9, "unit": "%"}, {"measurement": "Population Mitochondria Different-Phenotype (%)", "setting": "[3]", "value": 19, "unit": "%"}, {"measurement": "Population Mitotic Cells (%)", "setting": "[3]", "value": 72, "unit": "%"}, {"measurement": "Population Normal (%)", "setting": "[3]", "value": 99, "unit": "%"}, {"measurement": "Population Pyknosed Nuclei (%)", "setting": "[3]", "value": 11, "unit": "%"}, {"measurement": "Population Tubulin-Different-Phenotype (%)", "setting": "[3]", "value": 12, "unit": "%"}, {"measurement": "Total Cell Count", "setting": "[3]", "value": 201}, {"measurement": "Population Apoptotic (%)", "setting": "[4]", "value": 33, "unit": "%"}, {"measurement": "Population Fragmented Nuclei (%)", "setting": "[4]", "value": 6, "unit": "%"}, {"measurement": "Population Healthy Nuclei (%)", "setting": "[4]", "value": 83, "unit": "%"}, {"measurement": "Population Hoechst High Intensity Objects (%)", "setting": "[4]", "value": 11, "unit": "%"}, {"measurement": "Population Membrane Permeable-Phenotype (%)", "setting": "[4]", "value": 21, "unit": "%"}, {"measurement": "Population Mitochondria Different-Phenotype (%)", "setting": "[4]", "value": 26, "unit": "%"}, {"measurement": "Population Mitotic Cells (%)", "setting": "[4]", "value": 66, "unit": "%"}, {"measurement": "Population Normal (%)", "setting": "[4]", "value": 88, "unit": "%"}, {"measurement": "Population Pyknosed Nuclei (%)", "setting": "[4]", "value": 10, "unit": "%"}, {"measurement": "Population Tubulin-Different-Phenotype (%)", "setting": "[4]", "value": 28, "unit": "%"}, {"measurement": "Total Cell Count", "setting": "[4]", "value": 102}, {"measurement": "Population Apoptotic (%)", "setting": "[5]", "value": 33, "unit": "%"}, {"measurement": "Population Fragmented Nuclei (%)", "setting": "[5]", "value": 3, "unit": "%"}, {"measurement": "Population Healthy Nuclei (%)", "setting": "[5]", "value": 89, "unit": "%"}, {"measurement": "Population Hoechst High Intensity Objects (%)", "setting": "[5]", "value": 4, "unit": "%"}, {"measurement": "Population Membrane Permeable-Phenotype (%)", "setting": "[5]", "value": 45, "unit": "%"}, {"measurement": "Population Mitochondria Different-Phenotype (%)", "setting": "[5]", "value": 14, "unit": "%"}, {"measurement": "Population Mitotic Cells (%)", "setting": "[5]", "value": 66, "unit": "%"}, {"measurement": "Population Normal (%)", "setting": "[5]", "value": 95, "unit": "%"}, {"measurement": "Population Pyknosed Nuclei (%)", "setting": "[5]", "value": 6, "unit": "%"}, {"measurement": "Population Tubulin-Different-Phenotype (%)", "setting": "[5]", "value": 30, "unit": "%"}, {"measurement": "Total Cell Count", "setting": "[5]", "value": 329}, {"measurement": "Population Apoptotic (%)", "setting": "[6]", "value": 75, "unit": "%"}, {"measurement": "Population Fragmented Nuclei (%)", "setting": "[6]", "value": 7, "unit": "%"}, {"measurement": "Population Healthy Nuclei (%)", "setting": "[6]", "value": 88, "unit": "%"}, {"measurement": "Population Hoechst High Intensity Objects (%)", "setting": "[6]", "value": 7, "unit": "%"}, {"measurement": "Population Membrane Permeable-Phenotype (%)", "setting": "[6]", "value": 44, "unit": "%"}, {"measurement": "Population Mitochondria Different-Phenotype (%)", "setting": "[6]", "value": 18, "unit": "%"}, {"measurement": "Population Mitotic Cells (%)", "setting": "[6]", "value": 25, "unit": "%"}, {"measurement": "Population Normal (%)", "setting": "[6]", "value": 92, "unit": "%"}, {"measurement": "Population Pyknosed Nuclei (%)", "setting": "[6]", "value": 3, "unit": "%"}, {"measurement": "Population Tubulin-Different-Phenotype (%)", "setting": "[6]", "value": 27, "unit": "%"}, {"measurement": "Total Cell Count", "setting": "[6]", "value": 115}, {"measurement": "Population Apoptotic (%)", "setting": "[7]", "value": 46, "unit": "%"}, {"measurement": "Population Fragmented Nuclei (%)", "setting": "[7]", "value": 2, "unit": "%"}, {"measurement": "Population Healthy Nuclei (%)", "setting": "[7]", "value": 92, "unit": "%"}, {"measurement": "Population Hoechst High Intensity Objects (%)", "setting": "[7]", "value": 0, "unit": "%"}, {"measurement": "Population Membrane Permeable-Phenotype (%)", "setting": "[7]", "value": 5, "unit": "%"}, {"measurement": "Population Mitochondria Different-Phenotype (%)", "setting": "[7]", "value": 14, "unit": "%"}, {"measurement": "Population Mitotic Cells (%)", "setting": "[7]", "value": 53, "unit": "%"}, {"measurement": "Population Normal (%)", "setting": "[7]", "value": 99, "unit": "%"}, {"measurement": "Population Pyknosed Nuclei (%)", "setting": "[7]", "value": 5, "unit": "%"}, {"measurement": "Population Tubulin-Different-Phenotype (%)", "setting": "[7]", "value": 17, "unit": "%"}, {"measurement": "Total Cell Count", "setting": "[7]", "value": 277}, {"measurement": "Population Apoptotic (%)", "setting": "[8]", "value": 40, "unit": "%"}, {"measurement": "Population Fragmented Nuclei (%)", "setting": "[8]", "value": 5, "unit": "%"}, {"measurement": "Population Healthy Nuclei (%)", "setting": "[8]", "value": 90, "unit": "%"}, {"measurement": "Population Hoechst High Intensity Objects (%)", "setting": "[8]", "value": 9, "unit": "%"}, {"measurement": "Population Membrane Permeable-Phenotype (%)", "setting": "[8]", "value": 14, "unit": "%"}, {"measurement": "Population Mitochondria Different-Phenotype (%)", "setting": "[8]", "value": 33, "unit": "%"}, {"measurement": "Population Mitotic Cells (%)", "setting": "[8]", "value": 60, "unit": "%"}, {"measurement": "Population Normal (%)", "setting": "[8]", "value": 90, "unit": "%"}, {"measurement": "Population Pyknosed Nuclei (%)", "setting": "[8]", "value": 4, "unit": "%"}, {"measurement": "Population Tubulin-Different-Phenotype (%)", "setting": "[8]", "value": 37, "unit": "%"}, {"measurement": "Total Cell Count", "setting": "[8]", "value": 126}]}
